Measured values as given in ChEMBL document CHEMBL1123589, “Phenylpiperazine-based radiopharmaceuticals for brain imaging. 3. Synthesis and evaluation of radioiodinated 1-alkyl-4-phenylpiperazines” (J Med Chem, 1987).

Assays:
Conditions in all cases: in vivo
Rattus norvegicus [1] = experiment: The biodistribution of the [125I]-labeled compound in rats after intravenous injection was evaluated in thyroid at 1.00 hrs; value ranges from 2.56-3.24 (ID.kg/g); assay type: ADME, organism-based, Thyroid gland
How it was run: (§1)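 Male Sprague-Dawley rats (250–300 g) under ether anesthesia given iv 0.1 mL saline containing 10–15 μCi of NCA ¹²⁵I-labeled agent (chloramine-T iodination, HPLC-purified). Groups of 3 killed at 0.25, 1 and 4 h. Blood and tissues excised, weighed and γ-counted. Values are mean (range) of % injected dose × body mass (kg) per gram of tissue.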

Rattus norvegicus [2] = experiment: The biodistribution of the [125I]-labeled compound in rats after intravenous injection was evaluated in brain at 4.00 hrs; value ranges from 0.04-0.05 (ID.kg/g); assay type: ADME, organism-based
How it was run: (§2)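 Male Sprague-Dawley rats (250–300 g) under ether anesthesia were given an iv injection of no-carrier-added 125I-labelled agent (10–15 μCi in 0.1 mL saline). The agent was iodinated with chloramine-T in acetate buffer and purified by C-18 HPLC. Groups of N = 3 were killed at 0.25, 1 and 4 h. Blood and tissues were weighed and γ-counted. Values are % ID·kg/g, mean (range).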

Rattus norvegicus [3] = experiment: The biodistribution of the [125I]-labeled compound in rats after intravenous injection was evaluated in kidney at 1.00 hrs; value ranges from 0.26-0.35 (ID.kg/g); assay type: ADME, organism-based
How it was run: (§3)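 Male Sprague-Dawley rats (250–300 g), under ether anesthesia, given 10–15 μCi of the NCA ¹²⁵I-labeled agent iv in 0.1 mL saline. Groups of N = 3 were killed at 0.25, 1 or 4 h. Blood and tissues were removed, weighed and counted in a γ-well scintillation counter. Values are mean % ID·kg/g (range).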

Rattus norvegicus [4] = experiment: The biodistribution of the [125I]-labeled compound in rats after intravenous injection was evaluated in heart at 1.00 hrs; value ranges from 0.08-0.09 (ID.kg/g); assay type: ADME, organism-based; how it was run: as §2
Rattus norvegicus [5] = experiment: The biodistribution of the [125I]-labeled compound in rats after intravenous injection was evaluated in muscle at 1.00 hrs; value ranges from 0.03-0.04 (ID.kg/g); assay type: ADME, organism-based, Muscle tissue; how it was run: as §1
Rattus norvegicus [6] = experiment: The biodistribution of the [125I]-labeled compound in rats after intravenous injection was evaluated in heart at 0.25 hrs (ID.kg/g); assay type: ADME, organism-based; how it was run: as §2
Rattus norvegicus [7] = experiment: The biodistribution of the [125I]-labeled compound in rats after intravenous injection was evaluated in muscle at 0.25 hrs; value ranges from 0.03-0.04 (ID.kg/g); assay type: ADME, organism-based, Muscle tissue; how it was run: as §1
Rattus norvegicus [8] = experiment: The biodistribution of the [125I]-labeled compound in rats after intravenous injection was evaluated in blood at 1.00 hrs (ID.kg/g); assay type: ADME, organism-based; how it was run: as §2
Rattus norvegicus [9] = experiment: The biodistribution of the [125I]-labeled compound in rats after intravenous injection was evaluated in thyroid at 4.00 hrs; value ranges from 14.14-15.81 (ID.kg/g); assay type: ADME, organism-based, Thyroid gland; how it was run: as §1
Rattus norvegicus [10] = experiment: The biodistribution of the [125I]-labeled compound in rats after intravenous injection was evaluated in kidney at 4.00 hrs; value ranges from 0.26-0.35 (ID.kg/g); assay type: ADME, organism-based; how it was run: as §3
Rattus norvegicus [11] = experiment: The biodistribution of the [125I]-labeled compound in rats after intravenous injection was evaluated in kidney at 0.25 hr; value ranges from 0.28-0.32 (ID.kg/g); assay type: ADME, organism-based; how it was run: as §3
Rattus norvegicus [12] = experiment: The biodistribution of the [125I]-labeled compound in rats after intravenous injection was evaluated in brain at 1.00 hrs; value ranges from 0.14-0.15 (ID.kg/g); assay type: ADME, organism-based; how it was run: as §2
Rattus norvegicus [13] = experiment: The biodistribution of the [125I]-labeled compound in rats after intravenous injection was evaluated in lung at 0.25 hrs; value ranges from 0.52-0.58 (ID.kg/g); assay type: ADME, organism-based; how it was run: as §3
Rattus norvegicus [14] = experiment: The biodistribution of the [125I]-labeled compound in rats after intravenous injection was evaluated in thyroid at 0.25 hrs; value ranges from 1.31-2.46( ID.kg/g); assay type: ADME, organism-based, Thyroid gland; how it was run: as §1
Rattus norvegicus [15] = experiment: The biodistribution of the [125I]-labeled compound in rats after intravenous injection was evaluated in adrenal at 0.25 hrs; value ranges from 1.25-1.44 (ID.kg/g); assay type: ADME, organism-based; how it was run: as §2
Rattus norvegicus [16] = experiment: The biodistribution of the [125I]-labeled compound in rats after intravenous injection was evaluated in fat at 4.00 hrs; value ranges from 0.07-0.09 (ID.kg/g); assay type: ADME, organism-based, Adipose tissue; how it was run: as §2
Rattus norvegicus [17] = experiment: The biodistribution of the [125I]-labeled compound in rats after intravenous injection was evaluated in blood at 0.25 hrs (ID.kg/g); assay type: ADME, organism-based; how it was run: as §2
Rattus norvegicus [18] = experiment: The biodistribution of the [125I]-labeled compound in rats after intravenous injection was evaluated in fat at 1.00 hrs; value ranges from 0.07-0.09 (ID.kg/g); assay type: ADME, organism-based, Adipose tissue; how it was run: as §2
Rattus norvegicus [19] = experiment: The biodistribution of the [125I]-labeled compound in rats after intravenous injection was evaluated in brain at 0.25 hrs; value ranges from 0.23-0.25 (ID.kg/g); assay type: ADME, organism-based; how it was run: as §2
Rattus norvegicus [20] = experiment: The biodistribution of the [125I]-labeled compound in rats after intravenous injection was evaluated in fat at 0.25 hr (ID. kg/g); assay type: ADME, organism-based, Adipose tissue; how it was run: as §2
Rattus norvegicus [21] = experiment: The biodistribution of the [125I]-labeled compound in rats after intravenous injection was evaluated in blood at 4.00 hrs; value ranges from […]-0.09 (ID.kg/g); assay type: ADME, organism-based; how it was run: as §2
Rattus norvegicus [22] = experiment: The biodistribution of the [125I]-labeled compound in rats after intravenous injection was evaluated in heart at 4.00 hrs; value ranges from 0.04-0.06 (ID.kg/g); assay type: ADME, organism-based; how it was run: as §3
Rattus norvegicus [23] = experiment: The biodistribution of the [125I]-labeled compound in rats after intravenous injection was evaluated in adrenal at 1.00 hrs; value ranges from 0.84-1.04 (ID.kg/g); assay type: ADME, organism-based; how it was run: as §2
Rattus norvegicus [24] = experiment: The biodistribution of the [125I]-labeled compound in rats after intravenous injection was evaluated in liver at 0.25 hr; value ranges from 0.69-1.03 (ID.kg/g); assay type: ADME, organism-based; how it was run: as §3
Rattus norvegicus [25] = experiment: The biodistribution of the [125I]-labeled compound in rats after intravenous injection was evaluated in liver at 1.00 hrs; value ranges from 0.54-0.58 (ID.kg/g); assay type: ADME, organism-based; how it was run: as §3
Rattus norvegicus [26] = experiment: The biodistribution of the [125I]-labeled compound in rats after intravenous injection was evaluated in lung at 1.00 hrs; value ranges from 0.34-0.43 (ID.kg/g); assay type: ADME, organism-based; how it was run: as §3
Rattus norvegicus [27] = experiment: The biodistribution of the [125I]-labeled compound in rats after intravenous injection was evaluated in adrenal at 4.00 hrs; value ranges from 0.20-0.32 (ID.kg/g); assay type: ADME, organism-based; how it was run: as §2
Rattus norvegicus [28] = experiment: The biodistribution of the [125I]-labeled compound in rats after intravenous injection was evaluated in muscle at 4.00 hrs (ID.kg/g); assay type: ADME, organism-based, Muscle tissue; how it was run: as §1
Rattus norvegicus [29] = experiment: The biodistribution of the [125I]-labeled compound in rats after intravenous injection was evaluated in liver at 4.00 hrs; value ranges from 0.40-0.61 (ID.kg/g); assay type: ADME, organism-based; how it was run: as §3
Rattus norvegicus [30] = experiment: The biodistribution of the [125I]-labeled compound in rats after intravenous injection was evaluated in lung at 4.00 hrs (ID.kg/g); assay type: ADME, organism-based; how it was run: as §3

With `CCN1CCN(c2ccc(I)cc2)CC1` the Biodistribution (Rattus norvegicus [1]) was 3.24%, the Biodistribution (Rattus norvegicus [2]) was 0.05% and the Biodistribution (Rattus norvegicus [3]) was 0.35%. The Biodistribution (Rattus norvegicus [4]) was 0.09%, the Biodistribution (Rattus norvegicus [5]) was 0.04% and the Biodistribution (Rattus norvegicus [6]) was 0.1%. The Biodistribution (Rattus norvegicus [7]) was 0.04%, the Biodistribution (Rattus norvegicus [8]) was 0.07 % ID·kg/g and the Biodistribution (Rattus norvegicus [9]) was 15.81%. It also gave a Biodistribution (Rattus norvegicus [10]) of 0.35%, a Biodistribution (Rattus norvegicus [11]) of 0.38% and a Biodistribution (Rattus norvegicus [12]) of 0.16%. It also gave a Biodistribution (Rattus norvegicus [13]) of 0.58%, a Biodistribution (Rattus norvegicus [14]) of 2.46% and a Biodistribution (Rattus norvegicus [15]) of 1.44%. It also gave a Biodistribution (Rattus norvegicus [16]) of 0.09%, a Biodistribution (Rattus norvegicus [17]) of 0.04 % ID·kg/g and a Biodistribution (Rattus norvegicus [18]) of 0.09%. The Biodistribution (Rattus norvegicus [19]) was 0.25%, the Biodistribution (Rattus norvegicus [20]) was 0.09 % ID·kg/g and the Biodistribution (Rattus norvegicus [21]) was 0.09%. It also gave a Biodistribution (Rattus norvegicus [22]) of 0.06%, a Biodistribution (Rattus norvegicus [23]) of 1.04% and a Biodistribution (Rattus norvegicus [24]) of 1.03%. The Biodistribution (Rattus norvegicus [25]) was 0.58%, the Biodistribution (Rattus norvegicus [26]) was 0.43% and the Biodistribution (Rattus norvegicus [27]) was 0.32%. For the same compound, the Biodistribution (Rattus norvegicus [28]) was 0.02 %ID·kg/g, the Biodistribution (Rattus norvegicus [29]) was 0.61% and the Biodistribution (Rattus norvegicus [30]) was 0.17%.
